Each block holds one compound with its values, some of them ahead of it.
Assays:
GLUTag cells = assay: GLP-1 release from GLUTag cells; type: cell-based, murine; settings: equimolar concentrations, 2 hours
Outline: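 Murine enteroendocrine GLUTag cells were grown in low-glucose GlutaMAX DMEM with 10% FBS and 1% Pen/Strep, then plated at 50,000 cells/well overnight. Cells were washed twice and preincubated 30 min in Krebs buffer with DPP4 inhibitor. Compounds from 10 mM DMSO stocks were added at 1 µM and 100 µM for 2 h, with DMSO as control. Clarified supernatant was assayed by active GLP-1 immunoassay. Two independent experiments gave 4–6 wells per condition, analysed by ANOVA.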

G2A (GPR132) = target: T1, G2A (GPR132) (Homo sapiens, UniProt Q9UNW8); assay: β-arrestin cell-based orphan GPCR agonist assay
T1 sequence (Q9UNW8 1-380): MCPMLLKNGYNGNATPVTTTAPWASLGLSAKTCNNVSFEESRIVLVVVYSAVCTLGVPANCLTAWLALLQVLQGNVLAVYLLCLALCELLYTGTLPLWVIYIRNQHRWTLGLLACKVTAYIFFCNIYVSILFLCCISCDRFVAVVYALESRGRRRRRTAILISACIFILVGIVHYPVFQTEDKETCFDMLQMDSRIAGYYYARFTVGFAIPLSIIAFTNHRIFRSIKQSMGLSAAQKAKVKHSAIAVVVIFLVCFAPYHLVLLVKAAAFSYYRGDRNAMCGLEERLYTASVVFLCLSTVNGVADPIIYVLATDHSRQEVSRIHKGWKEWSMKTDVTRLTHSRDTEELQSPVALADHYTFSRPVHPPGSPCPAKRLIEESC
Outline: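 Orphan GPCR panel, DiscoveRx β-arrestin recruitment format, agonist mode. Test compound was screened at 10 µM in singlicate. Follow-up dose-response curves were run in duplicate per dose, and EC50 was derived from them.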

[1] = target: T2, sphingosine-1-phosphate receptor 4 (S1PR4) (Homo sapiens, UniProt O95977); assay: β-arrestin cell-based GPCR agonist assay; settings: for activation of / interaction with S1PR4 (in words): GPCR screen
T2 sequence (O95977 1-384): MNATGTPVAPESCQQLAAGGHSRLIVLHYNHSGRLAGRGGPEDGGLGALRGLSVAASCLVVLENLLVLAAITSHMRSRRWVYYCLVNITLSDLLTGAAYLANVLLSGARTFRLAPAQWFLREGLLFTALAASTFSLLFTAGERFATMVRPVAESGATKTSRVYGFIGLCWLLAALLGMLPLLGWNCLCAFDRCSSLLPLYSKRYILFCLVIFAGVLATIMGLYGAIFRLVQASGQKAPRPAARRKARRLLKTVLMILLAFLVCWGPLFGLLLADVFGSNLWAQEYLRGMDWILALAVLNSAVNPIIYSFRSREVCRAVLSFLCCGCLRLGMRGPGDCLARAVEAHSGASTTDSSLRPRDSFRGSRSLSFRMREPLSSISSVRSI

S1PR1 = S1PR1 (Homo sapiens, UniProt P21453); assay: β-arrestin GPCR agonist screen, S1PR1; type: cell-based; settings: 10 µM ligand
Outline: (§1)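 Cell-based β-arrestin recruitment screen, run by a contract lab, at 10 µM ligand in agonist and antagonist modes across 168 GPCRs with known ligands plus 72 orphan GPCRs. Test compounds were bacterial N-acyl amides, taking the most abundant analog of each family from heterologous E. coli expression. Synthetic N-acyl amides were screened the same way.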

S1PR2 = S1PR2 (Homo sapiens, UniProt O95136); assay: β-arrestin GPCR agonist screen, S1PR2; type: cell-based; settings: 10 µM ligand
Outline: as §1

S1PR3 = S1PR3 (Homo sapiens, UniProt Q99500); assay: β-arrestin GPCR agonist screen, S1PR3; type: cell-based; settings: 10 µM ligand
Outline: as §1

GPR119 = target: T3, GPR119 (Homo sapiens, UniProt Q8TDV5); assay: cAMP secondary assay in ACTOne HEK293 cells transfected with GPR119; type: cell-based; settings: HEK293 cells stably transfected with GPR119 vs not transfected; GPR119 dependent
T3 sequence (Q8TDV5 1-335): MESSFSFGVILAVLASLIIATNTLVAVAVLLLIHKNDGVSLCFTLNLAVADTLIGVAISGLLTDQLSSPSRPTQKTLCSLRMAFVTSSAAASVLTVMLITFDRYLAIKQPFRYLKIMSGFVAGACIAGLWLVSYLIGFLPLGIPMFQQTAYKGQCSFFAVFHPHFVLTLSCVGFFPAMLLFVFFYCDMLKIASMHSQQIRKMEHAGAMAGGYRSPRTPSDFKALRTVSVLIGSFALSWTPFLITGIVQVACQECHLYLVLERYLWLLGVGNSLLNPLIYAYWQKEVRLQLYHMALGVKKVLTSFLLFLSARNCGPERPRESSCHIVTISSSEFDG
Outline: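 Orthogonal cAMP read-out used live ACTOne HEK293 cells, which carry a cAMP-sensitive ion channel, read with a membrane potential dye kit. GPR119-transfected cells were compared with parental untransfected cells. Each was exposed to equimolar ligand concentrations, with the endogenous ligand and an ADORA2B agonist as parental-line cAMP control. Relative fluorescence intensity was taken against background. Points were in quadruplicate, SD shown, and EC50 was derived.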

[2] = mice, intravenous delivery; cited from earlier work

Chain of S1PR1 (P21453 whole entry): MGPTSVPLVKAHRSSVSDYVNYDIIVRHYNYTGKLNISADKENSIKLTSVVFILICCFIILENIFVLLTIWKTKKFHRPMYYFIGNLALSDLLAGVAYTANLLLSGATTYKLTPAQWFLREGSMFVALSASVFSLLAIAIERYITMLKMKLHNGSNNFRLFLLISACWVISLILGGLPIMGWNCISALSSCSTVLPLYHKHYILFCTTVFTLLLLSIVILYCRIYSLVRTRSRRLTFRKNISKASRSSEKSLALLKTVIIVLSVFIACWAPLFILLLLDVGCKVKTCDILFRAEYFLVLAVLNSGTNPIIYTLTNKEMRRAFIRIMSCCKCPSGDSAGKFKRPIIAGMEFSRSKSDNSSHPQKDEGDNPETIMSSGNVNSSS
Chain of S1PR3 (Q99500 whole entry): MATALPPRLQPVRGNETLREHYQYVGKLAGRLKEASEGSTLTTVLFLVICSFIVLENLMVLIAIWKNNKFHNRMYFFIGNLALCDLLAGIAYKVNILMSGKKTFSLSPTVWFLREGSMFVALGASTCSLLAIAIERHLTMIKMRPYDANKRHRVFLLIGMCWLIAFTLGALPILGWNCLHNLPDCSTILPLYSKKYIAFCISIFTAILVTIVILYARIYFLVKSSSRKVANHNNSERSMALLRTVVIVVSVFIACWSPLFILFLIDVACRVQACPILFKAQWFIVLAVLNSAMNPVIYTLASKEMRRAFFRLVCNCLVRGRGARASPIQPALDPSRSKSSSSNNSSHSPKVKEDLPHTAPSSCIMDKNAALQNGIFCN
Chain of S1PR2 (O95136 whole entry): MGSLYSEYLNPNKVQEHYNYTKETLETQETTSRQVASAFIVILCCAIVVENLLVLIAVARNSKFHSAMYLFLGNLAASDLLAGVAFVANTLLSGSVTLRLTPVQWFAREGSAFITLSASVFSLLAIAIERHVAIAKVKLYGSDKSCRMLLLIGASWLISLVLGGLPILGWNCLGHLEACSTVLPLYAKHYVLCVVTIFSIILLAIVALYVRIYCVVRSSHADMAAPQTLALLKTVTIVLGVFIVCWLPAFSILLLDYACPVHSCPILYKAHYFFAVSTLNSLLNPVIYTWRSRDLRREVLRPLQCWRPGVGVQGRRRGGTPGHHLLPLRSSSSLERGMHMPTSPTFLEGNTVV

Compound: CCCCCCCC/C=C\CCCCCCCC(=O)OC(CO)CO [2-OG, 2-oleoyl glycerol]
GLP-1 secretion (GLUTag cells): to the same magnitude

Compound: CCCCCCCCCCCCCC(O)CC(=O)NCC(=O)O (stereo not shown) [N-3-hydroxypalmitoyl glycine]
activation of G2A (in words) (G2A (GPR132)): activate

Compound: CCCCCCCCCCCCCC(O)CC(=O)N[C@@H](CCCN)C(=O)O (stereo partly shown) [N-3-hydroxypalmitoyl ornithine]
EC50 [1]: 32 µM
activation of / interaction with S1PR4 (in words) [1]: interact
activation of S1PR1 (S1PR1): did not activate
activation of S1PR2 (S1PR2): did not activate
activation of S1PR3 (S1PR3): did not activate

Compound: CCCCCCCCCCCCCCCC(=O)N[C@@H](C)C(=O)O [N-palmitoyl alanine]
activation of G2A (in words) (G2A (GPR132)): activate

Second part, led by results:

activation of / interaction with S1PR4 (in words) [1]: interact
Compound: CCCCCCCCCCCCCC(O)CC(=O)N[C@@H](CCCCN)C(=O)O (stereo partly shown) [N-3-hydroxypalmitoyl lysine]

cellular cAMP concentration (in words) (GPR119): increased
Compound: CCCCCCCC/C=C\CCCCCCCC(=O)NCCO [OEA, oleoylethanolamide]
GLP-1 secretion (GLUTag cells): to the same magnitude
blood glucose in OGTT [2]: fails to lower blood glucose

activation of / interaction with S1PR4 (in words) [1]: activates
activation of S1PR1 (S1PR1): activates
activation of S1PR2 (S1PR2): activates
activation of S1PR3 (S1PR3): activates
Compound: CCCCCCCCCCCCC/C=C/[C@@H](O)[C@@H](N)COP(=O)(O)O [S1P, sphingosine-1-phosphate]
